A short description of data set [1]: Lipophilicity, log P of the compound. In kind it is physicochemical. The note with it: octanol/water.
Data set [2] relates to A549. The data set is described as follows: Growth inhibition of human A549 cells after 48 hrs. Type of data set: functional, cell-based. The settings on record: A549, 24 h, in the assay text read “after 24 hrs” for “after 48 hrs”.
Data set [3] relates to A549. The data set is described as follows: Reduction of cell viability of human A549 cells at 40 uM after 24 hrs by MTT assay. In kind it is functional. The gist of the method: (§1)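 Compounds dissolved in DMSO, final DMSO below 0.1% (v/v) in culture medium. Cells seeded in 96-well plates and treated at 10–80 μM for 24 or 48 h. Viability by MTT assay with absorbance read at 570 nm. Controls were untreated medium and 0.1% DMSO vehicle.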

The subject of data set [4] is A549. The data set is described as follows: Reduction of cell viability of human A549 cells at 40 uM after 48 hrs by MTT assay. In kind it is functional. The method, boiled down: as §1
The test system of data set [5] is A549. The experiment in a line: Reduction of cell viability of human A549 cells at 80 uM after 48 hrs by MTT assay. In kind it is functional. The method, boiled down: as §1
Data set [6] has as its system A549. The data set is described as follows: Effect on nuclear fragmentation in human A549 cells at 40 uM after 48 hrs by AO staining method. In kind it is functional, cell-based. The method, boiled down:
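Cells cultured 48 h in fresh medium with 0 or 40 μM compound, then stained with 5 μg/ml acridine orange at room temperature. Chromatin condensation and DNA fragmentation imaged by laser scanning confocal/fluorescence microscopy. Images representative of three independent experiments.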

Data set [7] relates to A549. The experiment in a line: Induction of apoptosis in A549 cells assessed as LDH release at 40 uM after 48 hrs. The settings on record: Homo sapiens. In kind it is functional, cell-based. The gist of the method: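 Culture medium collected after 48 h treatment at 40 μM and assayed for LDH release, compared against an untreated control group; n = 3.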
Data set [8] deals with A549. The data set is described as follows: Growth inhibition of human A549 cells after 24 hrs. In kind it is functional, cell-based. The settings on record: A549, 48 h, in the assay text read “after 48 hrs” for “after 24 hrs”. The gist of the method: as §1
In data set [9] the test system is A549. The experiment in a line: Effect on cell morphology in human A549 cells assessed as cell shrinkage at 40 uM after 48 hrs. Type of data set: functional, cell-based. The gist of the method: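 Cells exposed to 40 μM compound for 24 h and 48 h, then inspected under a phase contrast microscope for shrinkage. Untreated cells served as control.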

The structures appear in SMILES notation. pIC50: −log10 of the molar value. Active and inactive are the calls of the source. The rule behind the calls is not given here.

In the case of `COc1ccc(-c2cc(C(=O)NN)n(Cc3ccc(Cl)nc3)n2)cc1`, the logP in [1] was 2.76. The same compound showed a pIC50 with A549 [2] of 3.62.

For `NNC(=O)c1cc(-c2ccccc2)nn1Cc1ccccc1`, in data set [1], the log partition coefficient (logP) was 2.73. The compound further showed a negative-log IC50 (pIC50) with A549 [2] of 3.36.

For the compound `COc1ccc(-c2cc(C(=O)NN)n(Cc3ccc(C(C)(C)C)cc3)n2)cc1`, in data set [1], the logP was 4.6. Further, the Activity in the data set with A549 [3] worked out at 52%; with A549 [4], 26%; in the data set with A549 [5] it was 6%. The result in the data set on A549 [6] and in the data set with A549 [7] was Active. Further, the pIC50 with A549 [2] was 4.30; in the data set with A549 [8], 4.62.

For the compound `CC(C)(C)c1ccc(Cn2nc(-c3ccc(Cl)cc3)cc2C(=O)NN)cc1`, the lipophilicity (logP) in data set [1] stood at 4.94. The results for the Activity in the data set with A549 [3], with A549 [4] and in the data set on A549 [5] were 52%, 26% and 13%, respectively. The result in the data set with A549 [6] and with A549 [7] was Active. For the same compound, the pIC50 with A549 [2] is 4.17; in the data set on A549 [8] it was 4.73.

Consider `COc1ccc(-c2cc(C(=O)NN)n(Cc3ccccc3)n2)cc1`, for which the log partition coefficient (logP) in data set [1] is 2.87. In the data set with A549 [2], the pIC50 is 3.26.

As for `NNC(=O)c1cc(-c2ccc(Cl)cc2)nn1Cc1ccc(Cl)nc1`, the logP in [1] stood at 3.12. Besides, the negative-log IC50 (pIC50) in the data set on A549 [2] was 3.92; with A549 [8], 4.52.

For the compound `NNC(=O)c1cc(-c2ccccc2)nn1Cc1ccc(Cl)nc1`, the logP in [1] was 2.52. Moreover, the values for the pIC50 with A549 [2] and in the data set with A549 [8] were 3.65 and 4.17, respectively.

Regarding `CC(C)(C)c1ccc(Cn2nc(-c3ccccc3)cc2C(=O)NN)cc1`, the log partition coefficient (logP) in [1] is 4.49. For the same compound, the Activity was found to be 52% in the data set with A549 [3], 26% with A549 [4] and 15% with A549 [5]. Further, the outcome in the data set on A549 [9], in the data set on A549 [6] and in the data set on A549 [7] was Active. Further, the pIC50 was 4.18 in the data set on A549 [2] and 4.58 with A549 [8].

Compound `NNC(=O)c1cc(-c2ccc(Cl)cc2)nn1Cc1ccccc1` registered a log partition coefficient (logP) in [1] of 3.24. For the same compound, the pIC50 in the data set on A549 [2] is 3.63; in the data set on A549 [8] it was 4.41.

These data come from ChEMBL document CHEMBL1137467, “Synthesis and structure-activity relationships of novel 1-arylmethyl-3-aryl-1H-pyrazole-5-carbohydrazide derivatives as potential agents against A549 lung cancer cells” (Bioorg Med Chem, 2007).
